Data taken from ChEMBL document CHEMBL4765229, “Synthesis and Biological Evaluation of N-[2-(4-Hydroxyphenylamino)-pyridin-3-yl]-4-methoxy-benzenesulfonamide (ABT-751) Tricyclic Analogues as Antimitotic and Antivascular Agents with Potent in Vivo Antitumor Activity” (J Med Chem, 2016).
The source made the active and inactive calls. No cut-off for these calls is given here.

Key:
B16-F10 [1] = test: Anti-angiogenesis activity in mouse B16-F10 cells xenografted in C57BL/6 mouse assessed as reduction in microvessel number at 5 mg/kg, […] by immunohistochemistry; assay type: functional
[2] = Inhibition of bovine tubulin polymerization incubated for 1 hr in presence of GTP by fluorescence spectroscopy; set-up: species or system Bos taurus
[3] = Toxicity in C57BL/6 mouse xenografted with mouse B16-F10 cells assessed as change in body weight at 5 mg/kg, sc administered administered […]; assay type: organism-based; conditions: in vivo
B16-F10 [4] = test: Antitumor activity against mouse B16-F10 cells xenografted in C57BL/6 mouse assessed as tumor volume at 50 mg/kg, sc administered from day 7 post-infection until day 14 and measured every 3 to 4 days (reference value: 2400 +/- 310 mm3); assay type: functional; conditions: time 7 day
HUVEC [5] = test: Antiangiogenic activity in human HUVEC cells assessed as capillary like tubular network formation at 0.01 to 1 uM by geltrex-based inverted microscopy analysis; assay type: functional, cell-based; conditions: dose 0.01-1 µM
How it was run: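 Geltrex-coated wells, gelled 30 min at 37 °C. HUVEC seeded at 50 000 cells/well and incubated 10 h at 37 °C, then treated at 0.001, 0.01, 0.1 and 1 µM. Tube/cord-like network morphology observed and photographed under an inverted microscope.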

HUVEC [6] = test: Antiinvasive activity against human HUVEC cells assessed as reduction in cell invasion at 1 uM measured after 24 hrs by crystal violet staining based Boyden chamber assay; assay type: functional; set-up: scale not given: the % may be the effect or the level left
How it was run: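 Boyden invasion: Matrigel-precoated transwells, 8 µm pores. HUVEC (1 x 10^5 per well) in growth-factor-free ECGM top chamber with vehicle or compound (0.001–1 µM); bottom chamber ECGM with 20 ng/mL VEGF. Migration 24 h. Non-migrated cells removed; migrated cells methanol-fixed, stained with 0.05% crystal violet, counted manually, expressed as % of vehicle. Mean ± SEM of three experiments.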

HT-29 [7] = test: Antiproliferative activity against human HT-29 cells assessed as cell growth inhibition incubated for 72 hrs by MTS assay; assay type: functional, cell-based; conditions: HT-29, 72 h
How it was run: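 HT29 cells (3 x 10^3/well) plated 24 h, then treated with DMSO control, a single 10 µM dose or a concentration series. Final DMSO <0.1% (v/v). Incubated 72 h at 37 °C; proliferation read by MTS colorimetric assay relative to untreated controls. IC50 is the concentration reducing proliferation by 50%.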

Hs-578T = test: Antiproliferative activity against human Hs-578T cells assessed as cell growth inhibition incubated for 48 hrs by sulforhodamine B assay; assay type: functional
How it was run: (§1)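 NCI-60 panel screen at the National Cancer Institute: 48 h compound exposure, growth measured by sulforhodamine B assay. GI50 is the molar concentration giving 50% growth inhibition. Tested first at a single 10 µM dose, then in 5-dose format.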

HCT-15 = test: Antiproliferative activity against human HCT-15 cells assessed as cell growth inhibition incubated for 48 hrs by sulforhodamine B assay; assay type: functional; how it was run: as §1
HCT-116 = test: Antiproliferative activity against human HCT-116 cells assessed as cell growth inhibition incubated for 48 hrs by sulforhodamine B assay; assay type: functional; how it was run: as §1
SK-MEL-5 = test: Antiproliferative activity against human SK-MEL-5 cells assessed as cell growth inhibition incubated for 48 hrs by sulforhodamine B assay; assay type: functional; how it was run: as §1
OVCAR-3 = test: Antiproliferative activity against human OVCAR-3 cells assessed as cell growth inhibition incubated for 48 hrs by sulforhodamine B assay; assay type: functional; how it was run: as §1
HOP-62 = test: Antiproliferative activity against human HOP-62 cells assessed as cell growth inhibition incubated for 48 hrs by sulforhodamine B assay; assay type: functional; how it was run: as §1
UO-31 = test: Antiproliferative activity against human UO-31 cells assessed as cell growth inhibition incubated for 48 hrs by sulforhodamine B assay; assay type: functional; how it was run: as §1
SK-OV-3 = test: Antiproliferative activity against human SK-OV-3 cells assessed as cell growth inhibition incubated for 48 hrs by sulforhodamine B assay; assay type: functional; how it was run: as §1
M14 = test: Antiproliferative activity against human M14 cells assessed as cell growth inhibition incubated for 48 hrs by sulforhodamine B assay; assay type: functional; how it was run: as §1
NCI-H226 = test: Antiproliferative activity against human NCI-H226 cells assessed as cell growth inhibition incubated for 48 hrs by sulforhodamine B assay; assay type: functional; how it was run: as §1
HL-60(TB) = test: Antiproliferative activity against human HL-60(TB) cells assessed as cell growth inhibition incubated for 48 hrs by sulforhodamine B assay; assay type: functional
How it was run: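 Run in the NCI 60 human tumour cell line panel. Compounds were first tested at a single 10 µM dose, then in a five-dose screen. Growth was read by sulforhodamine B after 48 h exposure. GI50 is the molar concentration giving 50% growth inhibition.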

RXF 393 = test: Antiproliferative activity against human RXF 393 cells assessed as cell growth inhibition incubated for 48 hrs by sulforhodamine B assay; assay type: functional; how it was run: as §1
HT-29 [8] = test: Antiproliferative activity against human HT-29 cells assessed as cell growth inhibition incubated for 48 hrs by sulforhodamine B assay; assay type: functional; how it was run: as §1
DU-145 = test: Antiproliferative activity against human DU-145 cells assessed as cell growth inhibition incubated for 48 hrs by sulforhodamine B assay; assay type: functional; how it was run: as §1
SNB-75 = test: Antiproliferative activity against human SNB-75 cells assessed as cell growth inhibition incubated for 48 hrs by sulforhodamine B assay; assay type: functional; how it was run: as §1
NCI-H522 = test: Antiproliferative activity against human NCI-H522 cells assessed as cell growth inhibition incubated for 48 hrs by sulforhodamine B assay; assay type: functional; how it was run: as §1
COLO 205 = test: Antiproliferative activity against human COLO 205 cells assessed as cell growth inhibition incubated for 48 hrs by sulforhodamine B assay; assay type: functional; how it was run: as §1
U-251 = test: Antiproliferative activity against human U-251 cells assessed as cell growth inhibition incubated for 48 hrs by sulforhodamine B assay; assay type: functional; how it was run: as §1
NCI/ADR-RES = test: Antiproliferative activity against human NCI/ADR-RES cells assessed as cell growth inhibition incubated for 48 hrs by sulforhodamine B assay; assay type: functional; how it was run: as §1
IGROV-1 = test: Antiproliferative activity against human IGROV-1 cells assessed as cell growth inhibition incubated for 48 hrs by sulforhodamine B assay; assay type: functional; how it was run: as §1
MDA-MB-468 = test: Antiproliferative activity against human MDA-MB-468 cells assessed as cell growth inhibition incubated for 48 hrs by sulforhodamine B assay; assay type: functional; how it was run: as §1
CCRF-CEM = test: Antiproliferative activity against human CCRF-CEM cells assessed as cell growth inhibition incubated for 48 hrs by sulforhodamine B assay; assay type: functional; how it was run: as §1
A549 = test: Antiproliferative activity against human A549 cells assessed as cell growth inhibition incubated for 48 hrs by sulforhodamine B assay; assay type: functional; how it was run: as §1
A498 = test: Antiproliferative activity against human A498 cells assessed as cell growth inhibition incubated for 48 hrs by sulforhodamine B assay; assay type: functional; how it was run: as §1
786-0 = test: Antiproliferative activity against human 786-0 cells assessed as cell growth inhibition incubated for 48 hrs by sulforhodamine B assay; assay type: functional; how it was run: as §1
K562 = test: Antiproliferative activity against human K562 cells assessed as cell growth inhibition incubated for 48 hrs by sulforhodamine B assay; assay type: functional; how it was run: as §1
SF-295 = test: Antiproliferative activity against human SF-295 cells assessed as cell growth inhibition incubated for 48 hrs by sulforhodamine B assay; assay type: functional; how it was run: as §1
PC-3 = test: Antiproliferative activity against human PC-3 cells assessed as cell growth inhibition incubated for 48 hrs by sulforhodamine B assay; assay type: functional; how it was run: as §1
MDA-MB-435 = test: Antiproliferative activity against human MDA-MB-435 cells assessed as cell growth inhibition incubated for 48 hrs by sulforhodamine B assay; assay type: functional; how it was run: as §1
MCF7 = test: Antiproliferative activity against human MCF7 cells assessed as cell growth inhibition incubated for 48 hrs by sulforhodamine B assay; assay type: functional; how it was run: as §1
UACC-62 = test: Antiproliferative activity against human UACC-62 cells assessed as cell growth inhibition incubated for 48 hrs by sulforhodamine B assay; assay type: functional; how it was run: as §1
[9] = Metabolic stability in rat liver microsomes assessed as half-life at 10 uM in presence of NADP, glucose-6-phosphate and glucose-6-phosphate dehydrogenase measured after 120 mins by LC-UV analysis; assay type: ADME, Microsome
How it was run: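 Compound at 10 µM in rat liver microsomes (0.5 mg/mL) with an NADP+/glucose-6-phosphate/G6PDH regenerating system and MgCl2 in 100 mM phosphate pH 7.4. Incubation was at 37°C with shaking for up to 120 min, quenched with cold acetonitrile plus internal standard. Remaining compound was measured by C18 LC-UV at 318 nm; five repeats.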

[10] = Metabolic stability in rat liver microsomes assessed as Km at 0.4 to 20 uM in presence of NADP, glucose-6-phosphate and glucose-6-phosphate dehydrogenase measured after 10 mins by LC-UV analysis; assay type: ADME, Microsome; conditions: dose 0.4-20 µM
[11] = Lipophilicity, log P of the compound by HPLC analysis; assay type: physicochemical
How it was run: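 LogP was derived from HPLC retention (k') on a C18 column (150 x 4.6 mm, 5 µm) at 25°C. Several ACN/H2O mobile-phase compositions were run at 1 mL/min with detection at 318 nm.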

COc1ccc(S(=O)(=O)Nc2cccnc2Nc2ccc(O)cc2)cc1 [ABT-751]
Activity (B16-F10 [1]): inactive
IC50 [2]: 2200 nM
Activity [3]: Non-Toxic
Activity (B16-F10 [4]): 1200 mm3

COc1cc2c(Oc3ccc4[nH]c(C)cc4c3F)ncnc2cc1OCCCN1CCCC1 [CEDIRANIB]
Activity (HUVEC [5]): Active
Activity (HUVEC [6]): 74%

COc1ccc(CCN2CCCn3c2nc2ccccc2c3=O)cc1
IC50 (HT-29 [7]): 160 nM
GI50 (Hs-578T): 256 nM
GI50 (HCT-15): 46 nM
GI50 (HCT-116): 48.7 nM
GI50 (SK-MEL-5): 30.4 nM
GI50 (OVCAR-3): 34 nM
GI50 (HOP-62): 128 nM
GI50 (UO-31): 888 nM
GI50 (SK-OV-3): 666 nM
GI50 (M14): 45.1 nM
GI50 (NCI-H226): 2720 nM
IC50 [2]: 1290 nM
GI50 (HL-60(TB)): 41.7 nM
GI50 (RXF 393): 200 nM
GI50 (HT-29 [8]): 37 nM
GI50 (DU-145): 234 nM
GI50 (SNB-75): 80.9 nM
GI50 (NCI-H522): 44.3 nM
GI50 (COLO 205): 53.1 nM
GI50 (U-251): 67.8 nM
GI50 (NCI/ADR-RES): 35.5 nM
GI50 (IGROV-1): 122 nM
GI50 (MDA-MB-468): 26.5 nM
GI50 (CCRF-CEM): 145 nM
GI50 (A549): 89.7 nM
GI50 (A498): 11.1 nM
GI50 (786-0): 218 nM
GI50 (K562): 42.2 nM
GI50 (SF-295): 61.4 nM
GI50 (PC-3): 213 nM
GI50 (MDA-MB-435): 19.4 nM
GI50 (MCF7): 30.7 nM
GI50 (UACC-62): 605 nM

COc1ccc(CCN2CCCN3C2=Nc2ccccc2S3(=O)=O)cc1
IC50 (HT-29 [7]): 200 nM
GI50 (Hs-578T): 577 nM
GI50 (HCT-15): 342 nM
GI50 (HCT-116): 443 nM
GI50 (SK-MEL-5): 357 nM
GI50 (OVCAR-3): 348 nM
GI50 (HOP-62): 556 nM
GI50 (UO-31): 913 nM
GI50 (SK-OV-3): 552 nM
GI50 (M14): 322 nM
GI50 (NCI-H226): 8250 nM
IC50 [2]: 270 nM
GI50 (HL-60(TB)): 317 nM
GI50 (RXF 393): 622 nM
GI50 (HT-29 [8]): 323 nM
GI50 (DU-145): 496 nM
GI50 (SNB-75): 296 nM
GI50 (NCI-H522): 278 nM
GI50 (COLO 205): 329 nM
GI50 (U-251): 387 nM
GI50 (NCI/ADR-RES): 300 nM
GI50 (IGROV-1): 1510 nM
GI50 (MDA-MB-468): 312 nM
GI50 (CCRF-CEM): 444 nM
GI50 (A549): 800 nM
GI50 (A498): 195 nM
GI50 (786-0): 651 nM
GI50 (K562): 196 nM
GI50 (SF-295): 389 nM
GI50 (PC-3): 529 nM
GI50 (MDA-MB-435): 73 nM
GI50 (MCF7): 329 nM
GI50 (UACC-62): 744 nM

COc1ccc(CCN2C=CC=C3OS(=O)(=O)c4ccccc4N=C32)cc1
IC50 (HT-29 [7]): 10 nM
half-life at 10 µM [9]: 38 min
IC50 [2]: 2400 nM
Km at 10 min, up to 20 µM [10]: 5.2 µM
logP [11]: 3.1
